The text below walks through data of ChEMBL document CHEMBL1128540, “Synthesis and quantitative structure-activity relationships of dequalinium analogues as K+ channel blockers: investigation into the role of the substituent at position 4 of the quinoline ring” (J Med Chem, 1995).

For assay [1], the target named is Small conductance calcium-activated potassium channel (Rattus norvegicus, UniProt P70604+P70606+P70605). The assay can be described thus: The SKCa-blocking action was assessed by its ability to inhibit the after hyperpolarization (AHP) in cultured rat sympathetic neurones. The following applies: sympathetic neuron. Type of assay: functional, cell-based. An outline of the steps: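 SKCa block was read as inhibition of the after-hyperpolarization following action potentials in cultured rat sympathetic neurones. Each compound was tested at two to four concentrations on at least three cells, and IC50 was taken for 50% AHP inhibition. Concentrations above 10–30 μM were generally avoided. Dequalinium was included as reference in each series.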

A short description of assay [2]: Equieffective molar ratio(EMR) to that of the dequalinium, causing 50% inhibition of AHP(action potential). The format is functional. A digest of the protocol: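 AHP inhibition in cultured rat sympathetic neurones. Each compound was tested at two to four concentrations on at least three cells, with dequalinium run as reference in the same series (one to three compounds per series). EMR is the ratio of test compound to dequalinium concentration giving 50% AHP inhibition within the same experiment. Test concentrations above 10–30 μM were generally avoided.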

For `c1ccc(Oc2cc[n+](CCCCCCCCCC[n+]3ccc(Oc4ccccc4)c4ccccc43)c3ccccc23)cc1`, the IC50 in assay [1] is 2.7 µM. In addition, in assay [2], the EMR came out at 6.5.

With `Nc1ccc2c(NCc3ccccc3)cc[n+](CCCCCCCCCC[n+]3ccc(NCc4ccccc4)c4ccc(N)cc43)c2c1`, the IC50 in assay [1] was 0.5 µM. In addition, in assay [2], the EMR came out at 0.9.

On to `COc1cc2c3cc1Oc1cc(ccc1O)C[C@@H]1c4c(cc(OC)c(O)c4Oc4ccc(cc4)C[C@@H]3N(C)CC2)CC[N+]1(C)C.[Cl-]`, for which the half-maximal inhibitory concentration (IC50) in assay [1] is 7.5 µM.

`Cc1cc[n+](CCCCCCCCCC[n+]2ccc(C)c3ccccc32)c2ccccc12`: the IC50 in assay [1] turned out to be 14.5 µM. Further, the EMR in assay [2] worked out at 26.

With `c1ccc(Nc2cc[n+](CCCCCCCCCC[n+]3ccc(Nc4ccccc4)c4ccccc43)c3ccccc23)cc1`, the IC50 in assay [1] amounted to 2.4 µM. Further, the EMR in assay [2] came to 3.4.

Take `CN(c1ccccc1)c1cc[n+](CCCCCCCCCC[n+]2ccc(N(C)c3ccccc3)c3ccccc32)c2ccccc12`: the IC50 in assay [1] is 1.4 µM. Besides, the EMR in assay [2] was found to be 1.7.

As to `[O-]c1cc[n+](CCCCCCCCCC[n+]2ccc([O-])c3ccccc32)c2ccccc12`, the IC50 in assay [1] was > 10 µM. Further, in assay [2], the EMR is > 10.

As to `Cc1cc(N)c2ccccc2[n+]1CCCCCCCCCC[n+]1c(C)cc(N)c2ccccc21.[Cl-].[Cl-]` [DEQUALINIUM CHLORIDE], in assay [1], the IC50 is 0.74 µM. The EMR in assay [2] came to 1.

In the case of `CN(C)c1cc[n+](CCCCCCCCCC[n+]2ccc(N(C)C)c3ccccc32)c2ccccc12`, the IC50 in assay [1] is 1.4 µM. For the same molecule, the EMR in assay [2] is 1.4.

As for `Nc1c2c([n+](CCCCCCCCCC[n+]3c4c(c(N)c5ccccc53)CCCC4)c3ccccc13)CCCC2`, the IC50 in assay [1] worked out at 1 µM. The EMR in assay [2] is 0.9.

As to `c1ccc2c(c1)ccc[n+]2CCCCCCCCCC[n+]1cccc2ccccc21`, the concentration for half-maximal inhibition (IC50) in assay [1] is 21 µM. The EMR in assay [2] is 15.

`CC(=O)O[C@H]1C[C@@H]2CC[C@@H]3[C@H](CC[C@@]4(C)[C@H]3C[C@H]([N+]3(C)CCCCC3)[C@@H]4OC(C)=O)[C@@]2(C)C[C@@H]1[N+]1(C)CCCCC1.[Br-].[Br-]` [PANCURONIUM BROMIDE]: the IC50 in assay [1] came to 6.8 µM.

For the molecule `c1ccc(CNc2cc[n+](CCCCCCCCCC[n+]3ccc(NCc4ccccc4)c4ccccc43)c3ccccc23)cc1`, the IC50 in assay [1] came to 0.52 µM. In addition, the EMR in assay [2] worked out at 0.7.

On to `CC(=O)Nc1cc[n+](CCCCCCCCCC[n+]2ccc(NC(C)=O)c3ccccc32)c2ccccc12`, for which the IC50 in assay [1] was 4.5 µM. Moreover, in assay [2], the EMR was determined as 5.5.

Regarding `COc1cc(OC)c(CNc2cc[n+](CCCCCCCCCC[n+]3ccc(NCc4c(OC)cc(OC)cc4OC)c4ccccc43)c3ccccc23)c(OC)c1`, in assay [1], the IC50 came to 0.6 µM. Further, the EMR in assay [2] stood at 1.

Regarding `Nc1cc[n+](CCCCCCCCCC[n+]2ccc(N)c3ccccc32)c2ccccc12`, the IC50 in assay [1] was found to be 1.4 µM. Moreover, in assay [2], the EMR was determined as 1.3.

One may read the IC50 as the concentration needed to halve the response being measured.
